{"source": "ChEMBL document CHEMBL1133719", "about": "“Synthesis and preliminary biological evaluations of CC-1065 analogues: effects of different linkers and terminal amides on biological activity” (J Med Chem, 2000)", "key": {"A549": {"tested_on": "A549", "assay": "Cytotoxicity against NCI tumor panel, A-549/ATCC non small-cell lung cancer cell line", "format": "functional, cell-based", "conditions": "Homo sapiens", "in_short": "(§1)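 NCI cell-line panel screen run by the National Cancer Institute; sulforhodamine B (SRB) readout after 48-h drug incubation.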"}, "BT-549": {"tested_on": "BT-549", "assay": "Cytotoxicity against NCI tumor panel, BT-549 breast cancer cell line", "format": "functional, cell-based", "conditions": "Homo sapiens", "in_short": "as §1"}, "CAKI-1": {"tested_on": "CAKI-1", "assay": "Cytotoxicity against NCI tumor panel, CAKI-1 renal cancer cell line", "format": "functional, cell-based", "conditions": "Homo sapiens", "in_short": "as §1"}, "COLO 205": {"tested_on": "COLO 205", "assay": "Cytotoxicity against NCI tumor panel, COLO 205 colon cancer cell line", "format": "functional, cell-based", "conditions": "Homo sapiens", "in_short": "as §1"}, "DU-145": {"tested_on": "DU-145", "assay": "Cytotoxicity against NCI tumor panel, DU145 prostate cancer cell line", "format": "functional, cell-based", "conditions": "Homo sapiens", "in_short": "as §1"}, "HOP-92": {"tested_on": "HOP-92", "assay": "Cytotoxicity against NCI tumor panel, HOP-92 non small-cell lung cancer cell line", "format": "functional, cell-based", "conditions": "Homo sapiens", "in_short": "as §1"}, "IGROV-1": {"tested_on": "IGROV-1", "assay": "Cytotoxicity against NCI tumor panel, IGROV1 ovarian cancer cell line", "format": "functional, cell-based", "conditions": "Homo sapiens", "in_short": "(§2)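 Performed by NCI with the sulforhodamine B (SRB) method on its human tumour cell panel, using a 48-h drug incubation.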"}, "MDA-MB-435": {"tested_on": "MDA-MB-435", "assay": "Cytotoxicity against NCI tumor panel, MDA-MB-435 breast cancer cell line", "format": "functional, cell-based", "conditions": "Homo sapiens", "in_short": "as §2"}, "Mus musculus [1]": {"tested_on": "Mus musculus", "assay": "Haematological effects in mice dose administered intraperitoneally", "format": "functional", "in_short": "(§3)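 Non-tumor-bearing female CDF1 mice, 10 per group. Drugs were dissolved in DMSO, diluted in 30% DMSO/0.5% glucose, and given as a single ip dose on day 1 (doses per kg). Blood was sampled on day 27 for WBC, platelet, RBC and MCHC counts. Values are medians of 10 mice.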"}, "Mus musculus [2]": {"species": "Mus musculus", "assay": "Mice bearing B16BL6 leukemia at a dose 100", "format": "functional", "conditions": "in the assay text read “melanoma” for “leukemia”", "in_short": "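Female BDF1 mice (4-6 weeks old, 8 per group) were inoculated ip with 10⁶ B16BL6 melanoma cells on day 0. Drugs in dimethylacetamide were diluted in DMA:Cremophor:water (1:5:44) and given ip at 0.1 mL on days 1, 5 and 9 (doses per kg). Read-outs were %ILS = (T/C − 1) × 100 on median survival of dying animals only, mean body weight change from day 1 to day 10 (g/mouse), and 90-day survivors.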"}, "Mus musculus [3]": {"tested_on": "Mus musculus", "assay": "Antitumor activity was tested in mice and percent increase of life span at a dose of 25 ug/kg was reported", "format": "functional"}, "Mus musculus [4]": {"tested_on": "Mus musculus", "assay": "Antitumor activity in BDF1 male mice bearing L1210 Leukemia at a dose of 25 ug/kg; survivors for 30 days was reported", "format": "functional", "in_short": "(§4)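 Male BDF1 mice, 4-6 weeks old, 6 per group, were given 10⁵ L1210 cells ip on day 0. Drug in DMF was diluted in 30% DMSO/0.5% glucose and given ip on days 1, 5 and 9. %ILS = (T/C − 1) × 100 on median survival of dying animals only; 30-day survivors noted separately. Group weight change was taken from day 0 to the lowest-weight day.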"}, "Mus musculus [5]": {"tested_on": "Mus musculus", "assay": "Antitumor activity in BDF1 male mice bearing L1210 Leukemia at a dose of 42 ug/kg; survivors for 30 days was reported", "format": "functional", "in_short": "as §4"}, "Mus musculus [6]": {"tested_on": "Mus musculus", "assay": "Antitumor activity in BDF1 male mice bearing L1210 Leukemia at a dose of 70 ug/kg", "format": "functional", "in_short": "as §4"}, "Mus musculus [7]": {"species": "Mus musculus", "assay": "Hematological effects in female CDF1 mice at the dose of 50ug, in white blood cells", "format": "functional", "in_short": "as §3"}, "Mus musculus [8]": {"species": "Mus musculus", "assay": "Body weight change between days 0 and the day when the animal weight was the lowest", "format": "functional", "in_short": "as §4"}, "OVCAR-8": {"tested_on": "OVCAR-8", "assay": "Cytotoxicity against NCI tumor panel, OVCAR-8 ovarian cancer cell line", "format": "functional, cell-based", "conditions": "Homo sapiens", "in_short": "as §2"}, "NCI-H322M": {"tested_on": "NCI-H322M", "assay": "Cytotoxicity against NCI tumor panel, NCI-H322M non small-cell lung cancer cell line", "format": "functional, cell-based", "conditions": "Homo sapiens", "in_short": "as §2"}, "NCI-H460": {"tested_on": "NCI-H460", "assay": "Cytotoxicity against NCI tumor panel, NCI-H460 non small-cell lung cancer cell line", "format": "functional, cell-based", "conditions": "Homo sapiens", "in_short": "as §2"}, "SF-295": {"tested_on": "SF-295", "assay": "Cytotoxicity against NCI tumor panel, SF-295 CNS cancer cell line", "format": "functional, cell-based", "conditions": "Homo sapiens", "in_short": "as §2"}, "SN12C": {"tested_on": "SN12C", "assay": "Cytotoxicity against NCI tumor panel, SN12C renal cancer cell line", "format": "functional, cell-based", "conditions": "Homo sapiens", "in_short": "as §2"}, "SK-OV-3": {"tested_on": "SK-OV-3", "assay": "cytotoxicity against NCI tumor panel, SK-OV-3 ovarian cancer cell line", "format": "functional, cell-based", "conditions": "Homo sapiens", "in_short": "as §2"}, "SK-MEL-28": {"tested_on": "SK-MEL-28", "assay": "Cytotoxicity against NCI tumor panel, SK-MEL28 melanoma cancer cell line", "format": "functional, cell-based", "conditions": "Homo sapiens", "in_short": "as §2"}, "TK-10": {"tested_on": "TK-10", "assay": "Cytotoxicity against NCI tumor panel, TK10 renal cancer cell line", "format": "functional, cell-based", "conditions": "Homo sapiens", "in_short": "as §2"}, "HCT-15": {"tested_on": "HCT-15", "assay": "Cytotoxicity against NCI tumor panel, HCT-15 colon cancer cell line", "format": "functional, cell-based", "conditions": "Homo sapiens", "in_short": "as §1"}, "T47D": {"tested_on": "T47D", "assay": "cytotoxicity against NCI tumor panel, T-47D breast cancer cell line", "format": "functional, cell-based", "conditions": "Homo sapiens", "in_short": "as §2"}, "Hs-578T": {"tested_on": "Hs-578T", "assay": "Cytotoxicity against NCI tumor panel, HS 578T breast cancer cell line", "format": "functional, cell-based", "conditions": "Homo sapiens", "in_short": "as §2"}, "U-251": {"tested_on": "U-251", "assay": "Cytotoxicity against NCI tumor panel, U251 CNS cancer cell line", "format": "functional, cell-based", "conditions": "Homo sapiens", "in_short": "as §2"}}, "note": "Values joined by “and” are separate entries in the source; they are usually repeats but may differ in a detail not shown here. Equal values may be shown once."}
{"smiles": "CC(=O)Nc1ccc2[nH]c(C(=O)Nc3ccc4[nH]c(C(=O)N5CC(CCl)c6c5cc(O)c5ccccc65)cc4c3)cc2c1", "note": "(stereo not drawn)", "values": [{"measurement": "IC50", "setting": "A549", "value": 1.49, "unit": "nM"}, {"measurement": "IC50", "setting": "BT-549", "value": 3.29, "unit": "nM"}, {"measurement": "IC50", "setting": "CAKI-1", "value": 4.27, "unit": "nM"}, {"measurement": "IC50", "setting": "COLO 205", "value": 2.99, "unit": "nM"}, {"measurement": "IC50", "setting": "DU-145", "value": 0.982, "unit": "nM"}, {"measurement": "IC50", "setting": "HOP-92", "value": 2.11, "unit": "nM"}, {"measurement": "IC50", "setting": "IGROV-1", "value": 1.01, "unit": "nM"}, {"measurement": "IC50", "setting": "MDA-MB-435", "value": 1.86, "unit": "nM"}, {"measurement": "Dose", "setting": "Mus musculus [1]", "value": 0.05, "unit": "mg/kg"}, {"measurement": "Dose", "setting": "Mus musculus [2]", "value": 0.1, "unit": "mg/kg"}, {"measurement": "ILS", "setting": "Mus musculus [3]", "value": "67% and 107%"}, {"measurement": "No. of survivors", "setting": "Mus musculus [4]", "value": 0}, {"measurement": "No. of survivors", "setting": "Mus musculus [5]", "value": 0}, {"measurement": "No. of survivors", "setting": "Mus musculus [6]", "value": 1}, {"measurement": "WBC", "setting": "Mus musculus [7]", "value": "13.1 10e3 ul-1"}, {"measurement": "Weight", "setting": "Mus musculus [8]", "value": 23, "unit": "%"}, {"measurement": "IC50", "setting": "OVCAR-8", "value": 1.6, "unit": "nM"}, {"measurement": "IC50", "setting": "NCI-H322M", "value": 2.13, "unit": "nM"}, {"measurement": "IC50", "setting": "NCI-H460", "value": 1.48, "unit": "nM"}, {"measurement": "IC50", "setting": "SF-295", "value": 2.64, "unit": "nM"}, {"measurement": "IC50", "setting": "SN12C", "value": 3.01, "unit": "nM"}, {"measurement": "IC50", "setting": "SK-OV-3", "value": 4.33, "unit": "nM"}, {"measurement": "IC50", "setting": "SK-MEL-28", "value": 2.21, "unit": "nM"}, {"measurement": "IC50", "setting": "TK-10", "value": 3.13, "unit": "nM"}, {"measurement": "IC50", "setting": "HCT-15", "value": "> 10", "unit": "nM"}, {"measurement": "IC50", "setting": "T47D", "value": 1.68, "unit": "nM"}, {"measurement": "IC50", "setting": "Hs-578T", "value": 1.63, "unit": "nM"}, {"measurement": "IC50", "setting": "U-251", "value": 0.719, "unit": "nM"}]}
